A selection: hits, their analogues and other compounds. The true share with any hit is near 2.3%.
TAAR1 antagonist: human TAAR1 antagonism; CHO RD-HGA16 TAAR1, Fluo-8 calcium fluorescence, antagonist; inhibition, % at 3 µM; 1.5% of 360,000 active;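 active = inhibition above a per-plate cutoff, the mean inhibition of test compounds on that plate plus 3 SD, cut at about 49% in these data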;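 note: 0% = DMSO plus EC80 beta-PEA response and 100% = DMSO alone without agonist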
Target sequence (Q96RJ0 whole entry, looked up): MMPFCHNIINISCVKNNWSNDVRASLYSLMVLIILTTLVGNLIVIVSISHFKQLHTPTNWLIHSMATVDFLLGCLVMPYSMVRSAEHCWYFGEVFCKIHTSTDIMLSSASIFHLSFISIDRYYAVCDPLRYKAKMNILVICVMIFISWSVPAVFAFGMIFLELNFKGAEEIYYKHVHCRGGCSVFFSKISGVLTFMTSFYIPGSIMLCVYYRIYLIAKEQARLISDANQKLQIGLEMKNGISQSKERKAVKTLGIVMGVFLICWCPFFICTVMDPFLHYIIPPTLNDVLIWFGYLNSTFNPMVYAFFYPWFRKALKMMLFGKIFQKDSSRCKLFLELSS
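Test system – hTAAR1-expressing CHO RD-HGA16 cells, Gα16-coupled · Also added – β-PEA at EC80 concentration, post-compound challenge · Compound – 3 µM, single point · Incubation – dye loading 75 min at 37 °C, then 30 min room temperature · Measured by – Fluo-8 intracellular calcium dye fluorescence, real-time kinetic reads · Benchmarks – vehicle and agonist controls · Replicates – singlicate, one well per test compound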
TAAR1 ag: agonists of human TAAR1; Q96RJ0; CHO RD-HGA16 TAAR1, Fluo-8 calcium fluorescence; vehicle wells 0%, saturating PEA agonist 100%; activation, % at 3 µM; 0.99% of 360,000 active; AID 624467;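 active = activation above the mean activation of all test compounds in the run plus 3 SD, cut at about 38% in these data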
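Assay system – CHO-derived RD-HGA16 cells with stable Gα16 and human TAAR1 · Compound dosing – one-point dosing at 3 µM (nominal) · Incubation – 17-24 h seeding, 75 min 37 °C dye, 30 min RT · Measured by – kinetic Fluo-8 calcium fluorescence · Control set – DMSO vehicle as 0%, PEA at EC100 as 100% · Repeats – single well for each compound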
OXTR ag: human OXTR agonism. P30559. CHO-OTR cells, Fluo-8 calcium fluorescence; normalized: DMSO 0%, oxytocin 100%. activation, % at 3 µM. 0.32% of 320,000 active. AID 2435;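 active = activation above the mean of all tested compounds plus 3 SD, cutoff set per screening run, cut at about 20% in these data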;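 note: peak over basal fluorescence ratio from a 100 s FLIPR kinetic read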
Target sequence (P30559 whole entry, looked up): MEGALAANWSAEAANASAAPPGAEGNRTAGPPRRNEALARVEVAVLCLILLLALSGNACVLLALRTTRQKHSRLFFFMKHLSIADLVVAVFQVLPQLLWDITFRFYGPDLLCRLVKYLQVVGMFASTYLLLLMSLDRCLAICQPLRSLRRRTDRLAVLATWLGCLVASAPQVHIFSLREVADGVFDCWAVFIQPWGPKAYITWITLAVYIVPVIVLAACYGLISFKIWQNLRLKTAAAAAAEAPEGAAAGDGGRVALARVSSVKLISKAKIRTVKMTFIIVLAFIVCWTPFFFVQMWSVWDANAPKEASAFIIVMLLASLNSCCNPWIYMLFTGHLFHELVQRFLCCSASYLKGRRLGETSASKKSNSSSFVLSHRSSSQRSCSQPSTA
V1aR counter: V1a receptor agonism, counter-screen for OXTR agonists; 0.25% of 320,000 active; AID 2797; P37288; CHO-V1R cells, Fluo-8 calcium fluorescence, agonist mode; 0% DMSO, 100% 3 nM vasopressin; activation, % at 3 µM;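 active = activation above the mean activation of all tested compounds plus 3 SD, per screening run, cut at about 20% in these data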;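 note: signal is peak over basal fluorescence ratio across a 100 second FLIPR read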
OXTR potentiate: potentiates the human oxytocin receptor response. 0.061% of 320,000 active. activation, % at 3 µM. AID 2445. CHO-OTR cells, Fluo-8 calcium fluorescence, potentiator mode; 0% = oxytocin EC15, 100% = EC100;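 active = activation above that plate's cutoff, the mean activation of tested compounds plus 3 SD, cut at about 6.6% in these data, passing the limit was not always enough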;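 note: 100% uses oxytocin at 75 nM as the full agonist control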
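Dosing: Single dose, 3.0 µM nominal final compound concentration | Material: Human OTR in CHO cells | Technique: Kinetic Fluo-8 calcium fluorescence | Benchmarks: EC15 oxytocin alone as 0%, 75 nM oxytocin as 100% | Probe or stimulus: Oxytocin at about EC15, sub-maximal agonist stimulus | Incubation: Compound 6 min at room temperature before oxytocin, 100 s read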
TAAR1 nonsel count: nonselective antagonist in TAAR1 antagonist counter-screen. shares compounds with TAAR1 antagonist. counterscreen cell line, calcium fluorescence, antagonist mode. inhibition, % at 3 µM. 77% of 2,400 active. AID 651780; in the data active = inhibition above about 22%;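 note: CHO-Ga16 host cells stimulated with ATP at an EC80 level; 0% = agonist EC80 plus vehicle and 100% = vehicle without agonist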
TAAR1 ant conf: human TAAR1 antagonism, confirmed; shares compounds with TAAR1 antagonist; TAAR1-expressing cells, fluorescence antagonist read-out; inhibition, % at 3 µM; 40% of 2,400 active; in the data active = inhibition above about 49%;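 note: CHO-Ga16 host cells challenged with agonist PEA near its EC80; 0% = agonist at EC80 plus vehicle and 100% = vehicle with no agonist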
Ga16 nonsel ag: nonselective Ga16 agonist in TAAR1 antagonist counter-screen. shares compounds with TAAR1 antagonist. Ga16-expressing cells, calcium fluorescence, agonist counterscreen. activation, % at 3 µM. 18% of 2,400 active; in the data active = activation above about 12%;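 note: 0% = vehicle wells and 100% = saturating stimulus response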
TAAR1 ag count: counter-screen for human TAAR1 antagonists: TAAR1 agonists. shares compounds with TAAR1 antagonist. hTAAR1 cell line, fluorescence activation, agonist mode. activation, % at 3 µM. 2% of 2,400 active. AID 651955; in the data active = activation above about 37%;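 note: CHO cells stably expressing TAAR1 with calcium dye readout; 0% = DMSO vehicle and 100% = full agonist response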
Active calls of the source: *; / = no result shown.

SMILES	TAAR1 antagonist	TAAR1 ag	OXTR ag	V1aR counter	OXTR potentiate	TAAR1 nonsel count	TAAR1 ant conf	Ga16 nonsel ag	TAAR1 ag count
CCOC(=O)C(C)(C)CC#CCN(CC#Cc1ccccc1)S(=O)(=O)c1ccc(C)cc1	29	1	/	/	/	/	/	/	/
Cc1nn(-c2ccccn2)c2nc(-c3cccs3)cc(C(=O)NCc3ccco3)c12	60*	14	-2	-2	-9	32*	49*	5	4
CCOC(=O)C1=C(COC(=O)/C=C/c2ccccc2)NC(=O)NC1C (centres undefined)	63*	19	0	2	-13	25*	46	10	11
COc1ccc2c(c1OC)C(=O)N1c3ccccc3C(=O)N(c3ccccc3)C21 (centres undefined)	63*	22	-2	0	-5	32*	51*	12*	11
Cc1nc2ccc(NS(=O)(=O)c3ccc(F)c(C)c3)cc2[nH]1	7	1	2	2	-20	/	/	/	/
O=[N+]([O-])c1ccc2nc(-c3cccnc3)[nH]c2c1	8	7	1	2	-11	/	/	/	/
COc1ccc(C2=NS(=O)(=O)N(C)C(C(=O)N(C)Cc3ccccc3)=C2)cc1OC	52*	7	7	6	-17	23*	34	8	6
O=C(O)[C@@H]1CSC2c3ccccc3C(=O)N21 (some centres undefined)	8	2	0	1	6	/	/	/	/
COC(=O)c1c(-c2ccc(F)cc2)csc1NC(=O)c1ccco1	58*	0	-2	0	-5	4	25	2	6
Cc1ccc(S(=O)(=O)N(C)CC(=O)OCC(=O)c2ccc3c(c2)NC(=O)CO3)cc1	102*	-1	5	3	-9	26*	28	10	4
O=C(Cc1ccccc1)Nc1ncccn1	8	11	1	-1	-5	/	/	/	/
Cc1cc(NC(=O)c2ccc(C)c(C)c2)no1	-7	1	-1	0	-14	/	/	/	/
Cc1ccc(Sc2ncccc2C(=O)NCc2cc([N+](=O)[O-])ccc2O)cc1C	60*	20	/	/	/	29*	41	11	14
CC(=O)N1C[C@@H](CN2C(=O)CCC2=O)[C@@H]2C[C@H]1c1ccccc1N2C	-2	2	/	/	/	/	/	/	/
COc1cc2c(cc1OC)CN(C(=O)c1ccc(S(=O)(=O)N(C)c3ccccc3)cc1)CC2	-7	3	-1	3	-8	/	/	/	/
CC1CCCC(NC(=O)CNC(=S)N(Cc2ccccc2)Cc2cccs2)C1C (centres undefined)	0	0	-2	1	-28	/	/	/	/
O=C1CC(N(O)C2CC(=O)N(Cc3ccccc3)C2=O)C(=O)N1Cc1ccccc1 (centres undefined)	68*	17	3	2	-11	33*	54*	10	12
Nc1nonc1-n1nnc(C(=O)N/N=C/c2cccnc2)c1CSc1ccccc1	29	13	10	15	-7	/	/	/	/
COc1ccc(-c2csc3ncnc(N4CCN(c5ccccc5OC)CC4)c23)cc1	62*	1	-2	2	-8	27*	41	5	10
Cc1ccccc1NS(=O)(=O)c1ccc(C(=O)N2CCN(c3ccccc3O)CC2)cc1	75*	19	9	11	-16	28*	41	12*	7
COC(=O)C1=C(C)N(Cc2ccc(F)cc2)C(=S)NC1c1ccccc1 (centres undefined)	44	-1	/	/	/	/	/	/	/
Cc1ccccc1OCc1nnc(SCC(=O)Nc2ccc3c(c2)oc2ccccc23)n1C	4	8	1	0	0	/	/	/	/
COc1ccc(-c2ccc(CN3C(CC(C)C)C(=O)N(Cc4cn(CCC5OCCCO5)nn4)CCS3(=O)=O)cc2)cc1OC (centres undefined)	57*	7	/	/	/	24*	33	7	6
O=C(N/N=C/c1cccc(OC(=O)c2ccccc2Cl)c1)c1cccnc1	54*	14	2	2	-13	21	33	9	12
CCOC(=O)C1(C)CCN1C(=O)c1ccc(C#N)cc1 (centres undefined)	-2	0	/	/	/	/	/	/	/
SMILES	TAAR1 antagonist	TAAR1 ag	OXTR ag	V1aR counter	OXTR potentiate	TAAR1 nonsel count	TAAR1 ant conf	Ga16 nonsel ag	TAAR1 ag count
Cc1ccc(-c2nnc(SCC(=O)N/N=C/c3ccccc3C(=O)O)n2-c2ccc(Cl)cc2)cc1	-31	1	0	0	-1	/	/	/	/
CN(Cc1ccccc1)C(=O)c1ncn(Cc2ccccc2)c1C(=O)N(C)Cc1ccccc1	64*	29	1	1	-5	29*	56*	12*	9
Cc1oc2c(c(C)nn2-c2ccccc2)c(=O)c1Cl	-22	0	/	/	/	/	/	/	/
CC(=O)NC(Cc1ccc(F)c(F)c1)C(=O)NC1CCN(S(=O)(=O)c2ccc(C)cc2)CC1 (centres undefined)	-7	3	/	/	/	/	/	/	/
O=C(Nc1cccc(-c2nc3ccccc3o2)c1)c1cccnc1	67*	10	0	1	-14	23*	35	10	7
O=C(NCc1cccc(Br)c1)c1cc(-c2ccccc2)nn1CC1CC(c2cccnc2)=NO1 (centres undefined)	56*	16	0	-1	-8	21*	29	4	1
COC(=O)c1ccccc1NC(=O)COC(=O)/C=C/c1cccs1	60*	8	3	4	-1	21	37	4	1
Cc1cc(Br)c(OCc2ccc(C(=O)N/N=C/c3ccc[nH]3)cc2)c(Br)c1	/	/	-1	2	-6	14	/	3	/
CCOC(=O)c1[nH]cnc1C(=O)Nc1cccc(OC)c1	-9	1	-1	1	-17	/	/	/	/
Cc1cc(Cl)c(S(=O)(=O)N2CCCCCC2)cc1OCC(=O)NC1CCCCC1	5	10	9	7	-8	/	/	/	/
O=C1N[C@@H](Cc2ccccc2)COC(=O)[C@@H](Cc2ccc(F)cc2)CC/C=C/C[C@H]1CC(=O)N(CCO)Cc1ccccc1	66*	30	0	7	-8	31*	44	11	15
NC(=O)c1ccsc1NC(=O)COC(=O)Cc1c[nH]c2ccccc12	66*	18	12	11	-21	47*	56*	17*	16
